From PubChem BioAssay
SENP6 inh – SENP6 protease inhibitors, primary screen, biochemical, luminescence, uHTS. Sentrin-specific protease 6 (Homo sapiens), Q9GZR1. Recombinant SENP6 catalytic domain, aminoluciferin luminescence. inhibition, % at 10 µM. 330,000 compounds, 1.8% hits;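 active means inhibition above about 50% at the single tested dose, limit read from the data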;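 further: plate controls were DMSO wells with enzyme for no effect and DMSO wells lacking enzyme for full effect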
SENP8 block-1 – human SENP8 protease inhibitors, primary screen, biochemical, fluorescence, Nedd8 protein substrate, uHTS | Sentrin-specific protease 8 (Homo sapiens), Q96LD8 | recombinant SENP8 | inhibition, % at 20 µM | 360,000 compounds, 0.64% hits | AID 602440, 2012; in the data active means inhibition mostly above about 40%, no sharp cut-off; inactive means mostly below about 27%
Target sequence (Q96LD8 whole entry, looked up): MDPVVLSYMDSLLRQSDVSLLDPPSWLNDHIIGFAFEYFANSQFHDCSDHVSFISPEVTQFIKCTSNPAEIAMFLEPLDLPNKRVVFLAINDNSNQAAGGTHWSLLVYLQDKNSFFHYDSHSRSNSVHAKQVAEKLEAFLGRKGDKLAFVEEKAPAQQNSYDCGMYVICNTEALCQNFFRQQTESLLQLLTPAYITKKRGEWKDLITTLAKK
SENP1 inh – human SENP1 catalytic domain inhibitors, primary screen, biochemical, FRET, uHTS. 360,000 compounds, 0.21% hits. inhibition, % at 10 µM. recombinant SENP1 catalytic domain, CyPet-SUMO1-YPet FRET cleavage. AID 624204, 2012;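 active means inhibition at least 30% at 10 µM, raw YFP signal under a set limit, fluorescence ratio 0.5 to 1.5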;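 further: 0% = enzyme with DMSO and 100% = no enzyme wells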
Target sequence (Q9P0U3 419-644 limits assumed): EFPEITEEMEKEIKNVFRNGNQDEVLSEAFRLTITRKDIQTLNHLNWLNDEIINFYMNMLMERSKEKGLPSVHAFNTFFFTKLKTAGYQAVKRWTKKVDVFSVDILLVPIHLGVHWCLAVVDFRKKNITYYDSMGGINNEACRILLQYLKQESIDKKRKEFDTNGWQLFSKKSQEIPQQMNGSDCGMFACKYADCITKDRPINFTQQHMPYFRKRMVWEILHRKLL
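Assay system – human recombinant His6-tagged SENP1 catalytic domain enzyme · Input – SENP1 enzyme, 20 pM final · Buffer or medium – Tris pH 8 buffer plus EDTA, NaCl, BME, BSA, NP40, catalase · Schedule – 50 min reaction at room temperature · Technique – FRET read of cyan and yellow fluorescence · Control set – no-enzyme wells low, DMSO-plus-enzyme wells high control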
SENP8 block-2 – SENP8 protease inhibitors, primary screen, biochemical, luminescence. Sentrin-specific protease 8 (Homo sapiens), Q96LD8. purified SENP8, Z-RLRGG-aminoluciferin cleavage. inhibition, % at 10 µM. 330,000 compounds, 1.2% hits. AID 2540, 2010; in the data active means inhibition above about 50%
SENP7 inh – SENP7 protease inhibitors, primary screen, biochemical, luminescence, uHTS; 330,000 compounds, 1.5% hits; inhibition, % at 5 µM; Sentrin-specific protease 7 (Homo sapiens), Q9BQF6; recombinant SENP7, Z-RLRGG-aminoluciferin luminescence, 40 min; AID 434973, 2010;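 active means inhibition above about 50% at the single test dose, limit read from the data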;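 further: plate controls were DMSO with enzyme for no effect and no enzyme buffer wells for full effect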
CendR NRP1 mod – modulators of CendR peptide binding to NRP-1, primary screen, biochemical, fluorescence polarization, uHTS | inhibition, % at 25 µM | 360,000 compounds, 0.85% hits | AID 602438, 2012 | Neuropilin-1 (Homo sapiens), O14786 | FAM-RPARPAR peptide binding to NRP-1;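 active means inhibition or corrected inhibition above about 18%, plus a signal ratio from 0.5 to 1.5, limit read from the data, passing the limit was not always enough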
SENP8 confirm – SENP8 protease inhibitors, retest, confirmation, biochemical, luminescence, single concentration; shares compounds with SENP7 inh; Recombinant SENP8, Z-RLRGG-aminoluciferin luminescence, 60 min; inhibition, % at 12.5 µM; 6,200 compounds, 40% hits;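 active means mean inhibition across replicates above about 50%, limit read from the data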
SENP6 conf – SENP6 protease inhibitors, confirmation, biochemical, luminescence, single concentration; shares compounds with SENP7 inh; recombinant SENP6, Z-RLRGG-aminoluciferin luminescence; inhibition, % at 12.5 µM; 6,200 compounds, 58% hits
SENP7 confirm – SENP7 protease inhibitors, retest, confirmation, biochemical, luminescence, single concentration; recombinant SENP7, Z-RLRGG-aminoluciferin luminescence, 40 min; shares compounds with SENP7 inh; inhibition, % at 12.5 µM; 6,200 compounds, 69% hits
Casp3 select – caspase-3 protease inhibitors, confirmation, selectivity assay for SENP inhibitor project, biochemical, single concentration; shares compounds with SENP7 inh; purified caspase-3, Z-DEVD-aminoluciferin luminescence, 60 min; inhibition, % at 12.5 µM; 6,200 compounds, 60% hits; AID 488918, 2010;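 active means mean inhibition above about 50%, limit read from the data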;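 further: plate controls were enzyme with DMSO for no effect and wells without caspase-3 for full effect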
SENP luc ctr – luminescence interference (SENP counter-screen). shares compounds with SENP7 inh. Pre-incubated SENP8/Z-RLRGG-aminoluciferin, luciferase luminescence interference. inhibition, % at 12.5 µM. 6,200 compounds, 39% hits;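 active means mean inhibition above about 50% when retested at one dose, limit read from the data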;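 further: plate controls were DMSO wells with completed reaction for no effect and substrate without enzyme for full effect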
* marks the source's active call; other numbers are inactive results; x = no result shown. An excerpt weighted towards active compounds, which were near 3.3% of everything screened.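 How the source made its calls, unless noted: active means mean inhibition above about 50% in the one-dose retest (limit read from the data); inactive means the rest.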

SMILES | SENP6 inh | SENP8 block-1 | SENP1 inh | SENP8 block-2 | SENP7 inh | CendR NRP1 mod | SENP8 confirm | SENP6 conf | SENP7 confirm | Casp3 select | SENP luc ctr
Cc1sc(NC(=O)c2ccco2)nc1-c1ccccc1 | 51* | -381 | 2 | 26 | 7 | 4 | 47 | 44 | 72* | 33 | 61*
CC(C)(C)NCCCCOc1ccccc1F | 5 | 6 | -1 | -4 | 84* | -7 | 16 | 0 | -3 | -1 | -3
O=C(C(=O)N1CCC(Cc2ccccc2)CC1)c1ccccc1Br | x | 24 | 2 | x | x | 2 | x | x | x | x | x
Cc1ccc(NC(=O)c2ccc(Cl)c(S(=O)(=O)Nc3c(C)n(C)n(-c4ccccc4)c3=O)c2)cc1Cl | -3 | -2 | -1 | -14 | 10 | -14 | x | x | x | x | x
Cn1ccs/c1=N\C(=O)Nc1cccc(Cl)c1 | 70* | 7 | 2 | 52* | 73* | -1 | 17 | 17 | 67* | 45 | 51*
CCOc1ccc(OCCSc2nc(C)cc(=O)[nH]2)cc1 | 66* | 3 | 2 | 70* | 51* | 6 | 26 | 72* | 61* | 79* | 3
C(=C\c1nc(-c2ccccc2)no1)/c1ccccc1 | 84* | 3 | 2 | 75* | 85* | 6 | 75* | 82* | 94* | 65* | 59*
COc1ccc(/C=N/Nc2snc(SC)c2C#N)cc1OC | 61* | -272 | -1 | 19 | 4 | -20 | 6 | 8 | 33 | 12 | 3
Cc1csc(-c2nc3ccccc3n2C(C)c2nc3ccccc3[nH]2)c1 (stereo unspecified) | x | -419 | 3 | x | x | 4 | x | x | x | x | x
CC(C)C[C@H]1COc2cc(N(C)CCO)ccc2S(=O)(=O)N1 | x | 12 | 2 | x | x | 13 | x | x | x | x | x
CCOC(=O)c1ccc(NC(=O)c2ccnn2C)cc1 | 68* | 9 | 1 | 59* | 58* | -6 | 6 | 11 | 14 | 6 | 7
CN1CCN(c2nc(-c3ccc(C(C)(C)C)cc3)nc3ccccc23)CC1 | 54* | 32 | 0 | 34 | 8 | 7 | 31 | 28 | 35 | 48 | 21
O=C(Nc1ccc(F)cc1)c1ccccc1F | 20 | 12 | -1 | 1 | 2 | -10 | x | x | x | x | x
Nc1ccc(-c2cnc3ccccc3n2)cc1 | 62* | -100 | -37 | 55* | 62* | -9 | 59* | 55* | 86* | 75* | 61*
CCOCC(=O)Nc1nc2ccc(S(C)(=O)=O)cc2s1 | -2 | 17 | 1 | 2 | 4 | 9 | x | x | x | x | x
Fc1ccccc1-c1cc2ncccc2cn1 | 39 | 7 | -1 | 27 | 39 | 12 | x | x | x | x | x
CCCc1cc(C(=O)NNC(=S)Nc2cccc(C)c2)cs1 | 79* | 10 | 0 | 80* | 94* | -2 | 33 | 26 | 8 | 4 | 21
